NSD2 inh: NSD2 (human) methyltransferase inhibition | inhibition, % at 12.5 µM | NSD2 peptide methylation, AlphaScreen, 120 min | O96028 | 310,000 tested, 0.54% active | AID 743445; in the data active = inhibition above about 50%
UCH37 DUB inh: human UCH37 deubiquitinating enzyme inhibition | inhibition, % (no concentration beside the values) | 330,000 tested, 0.33% active | Q9Y5K5 | purified proteasome/UCH37, Ub-AMC cleavage fluorescence;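 active = mean inhibition over replicate wells above about 20%, limit read from the data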
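Material: Human UCH37 enzyme supplied as purified proteasome complex | Schedule: 30 min compound-proteasome preincubation then 25 min substrate reaction, room temperature | Detection: AMC fluorescence from Ub-AMC cleavage, excitation 355 nm, emission 460 nm | Benchmarks: Wells without proteasome as full block, compound-free enzyme plus substrate as uninhibited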
SIRT5 block: inhibitors of human sirtuin-5 desuccinylase; Q9NXA8; Purified SirT5, succinyl-peptide AMC, trypsin-coupled fluorescence; inhibition, % at 15 µM; 330,000 tested, 1.1% active; AID 652115; in the data active = inhibition above about 15%
Target sequence (Q9NXA8 whole entry, looked up): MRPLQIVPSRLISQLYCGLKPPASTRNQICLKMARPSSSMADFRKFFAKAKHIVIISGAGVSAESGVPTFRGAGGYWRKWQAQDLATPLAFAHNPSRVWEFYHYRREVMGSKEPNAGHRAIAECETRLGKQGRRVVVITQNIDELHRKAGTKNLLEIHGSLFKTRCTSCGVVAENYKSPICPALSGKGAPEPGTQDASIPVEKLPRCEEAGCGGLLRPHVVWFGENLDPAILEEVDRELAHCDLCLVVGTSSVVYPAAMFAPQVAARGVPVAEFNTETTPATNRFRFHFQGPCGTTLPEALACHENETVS
FGF22 binding-1: binders of recombinant human FGF22 by thermal shift; SYPRO orange fluorescence; percent of sucrose octasulfate shift, DMSO zero; activity (Tm shift, normalised), % at 9.99 µM; 340,000 tested, 1.5% active; AID 651658;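 active = mean Tm shift, scaled 0 neutral to 100 positive control, at about 1.3% or above, every replicate too, limit read from the data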
CASP6 VEID inh: inhibitors of human caspase-6 | AID 686996 | 350,000 tested, 0.53% active | inhibition, % at 12.5 µM | purified caspase-6, Z-VEID-R110 cleavage fluorescence;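 active = mean inhibition across replicates at least about 35%, with every replicate also reaching that limit, limit read from the data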
Target sequence (P55212 24-179 limits assumed): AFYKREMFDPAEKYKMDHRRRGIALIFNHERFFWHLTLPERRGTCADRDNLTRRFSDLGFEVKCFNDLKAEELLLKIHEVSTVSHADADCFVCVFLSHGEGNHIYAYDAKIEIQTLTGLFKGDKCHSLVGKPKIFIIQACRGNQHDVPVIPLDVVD
Target sequence (P55212 194-293 limits assumed): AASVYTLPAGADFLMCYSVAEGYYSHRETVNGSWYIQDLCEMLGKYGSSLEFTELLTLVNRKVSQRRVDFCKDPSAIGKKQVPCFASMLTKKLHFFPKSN
FGF22 binding-2: binders of human FGF22 by thermal shift; AID 720646; recombinant FGF22 thermal shift, SYPRO orange fluorescence; thermal shift activity, °C (ΔTm) at 38 µM; 1,000 tested, 2% active; shares compounds with FGF22 binding-1;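 active = fitted rise in melting shift crosses a set limit at or below the top valid dose tested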
FGF22 TSA DP: binders of human FGF22 by thermal shift | shares compounds with FGF22 binding-1 | Thermal shift assay, SYPRO orange, melting temperature shift | Tm shift (activity), % at 38 µM | 50 tested, under 10 active;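 active = compounds whose fitted dose curve of melting temperature shift rises past a set threshold within the tested doses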
TSA no protein: shows thermal shift signal without protein, FGF22 counter-screen; shares compounds with FGF22 binding-1; compound-only SYPRO orange thermal shift counter-screen, no protein; 1,000 tested, 2% active; AC50, µM (titrated, usually from 38 µM);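 active = rising signal whose fitted curve reaches the 0.54 level within the top valid dose, showing a melting point, actives reach about 13 µM in these data; inactive = the rest, including activity in the opposite direction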; note: value is where the raw curve crosses a fixed level and not half-maximal
A number is an active result; 0 = inactive; - = no result given; ! = not confirmed by another sample. Most compounds without a hit are left out; they make up all but 2.6% or so of the library.

SMILES	NSD2 inh	UCH37 DUB inh	SIRT5 block	FGF22 binding-1	CASP6 VEID inh	FGF22 binding-2	TSA no protein	others
CCCN(C)C[C@H]1Oc2cc(C#Cc3cccnc3)ccc2S(=O)(=O)N([C@H](C)CO)C[C@@H]1C	-	-	0	1.3	0	0	0
O=C(Nc1ccc(Cl)cc1)N1C[C@@H]2[C@H](c3ccccc31)[C@H](CO)N2C(=O)C1CC1	-	-	0	3.4	0	0	0
O=C(NCC[C@@H]1CC[C@@H](NC(=O)Nc2cc(F)ccc2F)[C@@H](CO)O1)Nc1ccc(F)cc1	-	-	0	1.3	0	0	0
Cc1ccccc1C(=O)O/N=C(\N)Cc1cccs1	0	0	0	0	0	-	-
Cc1ccc(-c2ccc(/C=C3\C(=O)ON=C3c3ccccc3)o2)c([N+](=O)[O-])c1	0	0	-	-	-	-	-
CCOc1ccc(C(=O)CCC(=O)Nc2ccc(C)cn2)cc1	0	0	0	14	0	0	0
Cc1cc(C(=O)O/N=C(\N)c2ccncc2)ccc1[N+](=O)[O-]	0	0	0	18	0	0	0
O=C1COc2ccc(S(=O)(=O)N3CCCC3)cc2N1	0	0	0	1.5	0	0	0
O=C(C[C@@H]1CC[C@@H](NC(=O)Nc2cc(F)ccc2F)[C@H](CO)O1)NCCCN1CCOCC1	-	-	0	39	0	0	0
CN(C(=O)Cn1nnc2ccccc2c1=O)C1CCCCC1	0	0	0	1.8	0	0	0
CCC(=O)N(C)C[C@H]1Oc2cc(C#CCOC)ccc2S(=O)(=O)N([C@H](C)CO)C[C@@H]1C	-	-	0	0	0	-	-
CO[C@@H]1CN(C)C(=O)c2cc(NC(=O)NC(C)C)ccc2OC[C@@H](C)N(C)C[C@@H]1C	-	-	0	37	0	0	0
C=C(C)C=NNC(=S)Nc1ccc(S(=O)(=O)N2CCOCC2)cc1	-	0	-	-	-	-	-
CN1C(=O)NC(NS(=O)(=O)c2ccc(N)cc2)(C(F)(F)F)C1=O (stereo not given)	0	0	0	3.8	0	0	0
Cc1ccc(OCCCC(=O)Nc2ccc(S(=O)(=O)N3CCOCC3)cc2)cc1	0	0	0	2.5	0	0	0	FGF22 TSA DP=0
COc1ccc(-c2nc(-c3ccc(O)cc3O)cs2)cc1OC	0	0	0	2.5	0	0	0	FGF22 TSA DP=0
Cc1ccccc1NCC(=O)N/N=C\C=C\c1cccc([N+](=O)[O-])c1	0	-	0	1.5	0	0	0
C/C(=N\NC(=O)COc1ccc(C)cc1C(C)C)c1cc2ccccc2o1	0	-	0	20	0	0	0
Cc1c(NC(=O)CN2C(=O)c3ccc([N+](=O)[O-])cc3C2=O)c(=O)n(-c2ccccc2)n1C	0	0	-	0	0	-	-
O=C(CSc1ccc(-c2ccccc2)nn1)N1CCCCC1	0	0	0	0	0	-	-
COCC(=O)N1C[C@@H](C)[C@H](OC)CN(C)C(=O)c2ccc(NC(=O)NC(C)C)cc2OC[C@@H]1C	-	-	0	2.2	0	0	0
COc1ccc(S(=O)(=O)N/N=c2\oc3c(OC)cccc3cc2S(=O)(=O)c2ccc(C)cc2)cc1OC	0	-	0	1.7	0	0	0
C/C(=N\NC(=O)c1cccc(S(=O)(=O)N2CCOCC2)c1)c1ccc(OC(F)F)cc1	0	-	0	1.6	0	0	0
CNC(=O)C[C@@H]1CC[C@@H]2[C@@H](COc3ccc(NS(=O)(=O)c4ccccc4C)cc3C(=O)N2C)O1	-	-	0	20	0	0	0
COc1ccc(NC(=O)CN(c2ccc(C(C)C)cc2)S(=O)(=O)c2c(C)noc2C)cc1OC	-	0	-	13	0	0	0
SMILES	NSD2 inh	UCH37 DUB inh	SIRT5 block	FGF22 binding-1	CASP6 VEID inh	FGF22 binding-2	TSA no protein	others
O=[N+]([O-])c1cccc(S(=O)(=O)Nc2ccc(-c3ccc(N4CCOCC4)nn3)cc2)c1	0	0	0	2.5	0	0	0
Cc1nc(NC(=O)CSc2cc(C)c3ccccc3n2)c(Cl)cc1Cl	0	0	-	-	-	-	-
COc1ccc(NC(=O)N(C)C[C@H]2Oc3c(cccc3N(C)C)C(=O)N([C@H](C)CO)C[C@@H]2C)cc1	-	-	0	0	0	-	-
CC(C)C(c1nnnn1CCc1ccccc1)N1CCSCC1 (stereo not given)	0	0	0	3.1	0	0	0
COc1ccccc1N(C)S(=O)(=O)c1ccc(C(=O)Nc2ccc(C(N)=O)cc2)cc1	0	0	0	1.7	0	0	0
CC(C)Oc1ccc(Br)cc1C=NNC(N)=S	-	0	-	-	-	-	-
Cc1ccc(S(=O)(=O)N2C[C@]3(O)C[C@@H]4C(=O)N(c5ccccc5)C(=O)[C@@H]4C[C@]3(OC(=O)NCC3CCCCC3)C2)cc1	-	-	0	3.2	0	0	0
Cc1cc(-c2ccc(C=Nn3cnnc3)o2)c([N+](=O)[O-])cc1C	-	0	-	-	-	-	-
CC=Cc1ccc2n(c1=O)C[C@H]1[C@H](CO)[C@@H](C(=O)NCC3CC3)N(CCC)[C@@H]21 (mixture of isomers)	-	-	0	-	0	-	-
CCCN(C)C[C@H]1Oc2cc(C#Cc3ccc(F)cc3)ccc2S(=O)(=O)N([C@H](C)CO)C[C@@H]1C	-	-	15!	1.7!	0	0	0
COc1ccc(Br)cc1S(=O)(=O)Nc1ncccc1C	0	0	0	1.5	0	0	0
Oc1c(CN2CCOCC2)cc(CN2CCOCC2)c(O)c1O	0	0	-	1.4	0	0	0
COc1cc(CCC(=O)OCC(=O)Nc2ccc(C)cc2Br)cc(OC)c1OC	0	0	0	28	0	0	0
N#C[C@H]1[C@H](c2ccccc2-c2ccccc2F)[C@@H](CO)N1C(=O)c1cccc(F)c1	-	-	0	0	0	-	-
C[C@@H]1CN([C@@H](C)CO)C(=O)c2cc(NS(=O)(=O)c3ccc(Cl)cc3)ccc2O[C@@H](C)CCCCO[C@H]1CN(C)C(=O)CCC(F)(F)F	-	-	0	0	0	-	-
COc1cccc(/C=C2\CC(C)Cc3c2nc2ccccc2c3C(=O)O)c1OC (stereo not given)	0	0	0	0	0	-	-
O=C(NN=C/C=C/c1ccc2c(c1)OCO2)c1ccc([N+](=O)[O-])cc1	-	0	-	-	-	-	-
O=C1C=CCCN1S(=O)(=O)/C=C/c1ccccc1	-	-	0	17	0	0	0
C#CCOCCOCCOCCNc1nc(N2CCN(C(=O)[C@H](CCCCN)n3cc([C@@H](N)[C@H](C)CC)nn3)CC2)nc(N2CCN(C(=O)[C@H](CCC(=O)O)n3cc([C@@H](N)CCCCN)nn3)CC2)n1	-	0	0	0	0	-	-
CCOC(=O)C1=C(c2ccccc2)NC(=S)NC1C (stereo not given)	0	0	-	-	-	-	-
Cn1ncc2c(Nc3ccc(Cl)c(Cl)c3)ncnc21	0	0	0	9.1	-	0	0

High-throughput results as filed in PubChem.
